The record followed here is ChEMBL document CHEMBL3612019, “Revisiting 1,3,4-Oxadiazol-2-ones: Utilization in the Development of ABHD6 Inhibitors” (Bioorg Med Chem, 2015).

The source made the active and inactive calls. The calls are words filed in the database; no cut-off is given here.

Assay [1] has as its target T1, Monoacylglycerol lipase ABHD6 (Homo sapiens, UniProt Q9BV23).
T1 sequence (Q9BV23 whole entry): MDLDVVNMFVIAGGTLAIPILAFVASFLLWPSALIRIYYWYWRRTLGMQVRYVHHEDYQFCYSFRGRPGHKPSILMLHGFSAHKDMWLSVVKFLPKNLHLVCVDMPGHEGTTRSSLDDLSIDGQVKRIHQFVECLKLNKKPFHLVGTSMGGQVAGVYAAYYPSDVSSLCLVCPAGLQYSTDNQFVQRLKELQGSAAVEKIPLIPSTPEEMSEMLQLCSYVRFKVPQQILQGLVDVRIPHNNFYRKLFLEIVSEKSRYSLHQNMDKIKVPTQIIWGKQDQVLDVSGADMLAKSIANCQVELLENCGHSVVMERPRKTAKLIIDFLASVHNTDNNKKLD
Put plainly: Inhibition of human ABHD6 expressed in HEK293 cells assessed as reduction in glycerol production from 1-AG hydrolysis pre-incubated for 30 mins before 1-AG substrate addition and measured 90 mins post substrate addition by fluorescence method. Type of assay: cell-based. In short, it runs like this: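 hABHD6-HEK293 lysates pretreated 30 min with DMSO or inhibitor, then given 1-AG (12.5 µM final). Glycerol release was followed kinetically by fluorescence (emission 590 nm). Blanks without lysate were subtracted. IC50 was taken at the 90 min time point by nonlinear fitting of dose–response curves.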

Assay [2] deals with T1, Monoacylglycerol lipase ABHD6. Briefly: Inhibition of human ABHD6 expressed in HEK293 cells at 1 uM pre-incubated for 10 mins before 2-AG substrate addition followed by rapid 40 fold compound dilution measured after 60 mins by HPLC method. Type of assay: cell-based.
Assay [3] shares this target. Put plainly: Inhibition of human ABHD6 expressed in HEK293 cells at 1 uM pre-incubated for 10 mins before 2-AG substrate addition followed by rapid 40 fold compound dilution measured after 90 mins by HPLC method. Type of assay: cell-based.
The target is the same in assay [4]. Briefly: Inhibition of human ABHD6 expressed in HEK293 cells at 1 uM pre-incubated for 10 mins before 2-AG substrate addition followed by rapid 40 fold compound dilution measured after 10 mins by HPLC method. Type of assay: cell-based.
For assay [5] the target is unchanged. Briefly: Inhibition of human ABHD6 expressed in HEK293 cells at 1 uM pre-incubated for 10 mins before 2-AG substrate addition followed by rapid 40 fold compound dilution measured after 30 mins by HPLC method. Type of assay: cell-based.
Assay [6] has as its target T2, Fatty-acid amide hydrolase 1 (Homo sapiens) (UniProt O00519).
T2 sequence (whole entry): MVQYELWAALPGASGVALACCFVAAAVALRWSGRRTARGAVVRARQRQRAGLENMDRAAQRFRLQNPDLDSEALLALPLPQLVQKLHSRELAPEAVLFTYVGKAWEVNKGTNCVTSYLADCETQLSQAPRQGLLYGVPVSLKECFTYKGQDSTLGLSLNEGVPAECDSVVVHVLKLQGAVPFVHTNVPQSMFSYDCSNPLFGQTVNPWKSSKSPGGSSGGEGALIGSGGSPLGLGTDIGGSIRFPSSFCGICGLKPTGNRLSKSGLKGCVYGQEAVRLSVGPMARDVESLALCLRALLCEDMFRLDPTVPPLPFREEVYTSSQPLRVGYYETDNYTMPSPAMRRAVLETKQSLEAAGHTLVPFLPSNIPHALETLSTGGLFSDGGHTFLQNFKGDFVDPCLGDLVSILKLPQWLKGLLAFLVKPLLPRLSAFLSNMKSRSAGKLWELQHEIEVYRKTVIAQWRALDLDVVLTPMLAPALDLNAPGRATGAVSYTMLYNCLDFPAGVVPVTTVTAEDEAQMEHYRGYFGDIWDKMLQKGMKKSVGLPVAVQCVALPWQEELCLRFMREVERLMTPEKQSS
Briefly: Inhibition of human FAAH expressed in COS7 cell membranes at 10 uM pre-incubated for 10 mins before [3H]-AEA substrate addition by liquid scintillation counting. The settings on record: COS-7.

For assay [7], the target named is T3, Monoglyceride lipase (Homo sapiens) (UniProt Q99685).
T3 sequence (whole entry): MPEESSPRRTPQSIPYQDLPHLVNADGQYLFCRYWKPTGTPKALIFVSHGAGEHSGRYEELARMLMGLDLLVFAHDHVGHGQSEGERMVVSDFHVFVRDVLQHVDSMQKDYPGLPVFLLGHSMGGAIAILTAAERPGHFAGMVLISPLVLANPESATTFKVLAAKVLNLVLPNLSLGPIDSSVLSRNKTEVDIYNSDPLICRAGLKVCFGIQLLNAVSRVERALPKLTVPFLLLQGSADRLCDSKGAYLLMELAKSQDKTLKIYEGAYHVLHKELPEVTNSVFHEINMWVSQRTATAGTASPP
Put plainly: Inhibition of human MAGL expressed in HEK293 cells at 10 uM pre-incubated for 10 mins before 2-AG substrate addition by HPLC method. Type of assay: cell-based. The method in brief:
(§1)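 Lysates of hMAGL-overexpressing HEK293 cells in 50 mM Tris–HCl pH 7.4 with 1 mM EDTA. After a 10 min preincubation with inhibitor or DMSO, 2-AG was added (final 50 µM) and incubated 10 min at 37 °C. The reaction was stopped and samples centrifuged. Arachidonic acid formation and 2-AG depletion were measured by HPLC. Replicates as for the FAAH assay.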

The target of assay [8] is T4, Monoglyceride lipase (Homo sapiens, UniProt Q99685).
T4 sequence (Q99685 whole entry): T3 sequence (whole entry)
Put plainly: Inhibition of human MAGL expressed in HEK293 cells pre-incubated for 10 mins before 2-AG substrate addition by HPLC method. The format is cell-based. The method in brief:
as §1

Assay [9] deals with T5, Lysophosphatidylserine lipase ABHD12 (Homo sapiens) (UniProt Q8N2K0).
T5 sequence (whole entry): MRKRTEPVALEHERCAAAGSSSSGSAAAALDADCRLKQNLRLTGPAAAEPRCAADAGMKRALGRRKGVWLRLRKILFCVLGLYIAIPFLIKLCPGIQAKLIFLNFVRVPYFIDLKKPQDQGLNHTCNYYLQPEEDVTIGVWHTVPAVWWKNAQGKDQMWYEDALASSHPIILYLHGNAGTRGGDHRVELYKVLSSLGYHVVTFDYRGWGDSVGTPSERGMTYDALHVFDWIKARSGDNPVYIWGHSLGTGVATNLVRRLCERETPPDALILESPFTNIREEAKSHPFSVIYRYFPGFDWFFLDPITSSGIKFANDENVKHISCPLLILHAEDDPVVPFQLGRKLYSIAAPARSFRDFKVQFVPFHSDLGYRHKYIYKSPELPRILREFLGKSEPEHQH
Put plainly: Inhibition of human ABHD12 expressed in HEK293 cells assessed as remaining enzyme activity at 1 uM pre-incubated for 10 mins before 2-AG substrate addition by HPLC method. The format is cell-based.

Assay [10] addresses T6, Monoacylglycerol lipase ABHD6 (Homo sapiens) (UniProt Q9BV23).
T6 sequence (whole entry): T1 sequence (Q9BV23 whole entry)
Briefly: Reversible inhibition of human ABHD6 expressed in HEK293 cells at 1 uM pre-incubated for 10 mins before 2-AG substrate addition followed by rapid 40 fold compound dilution measured after 10 to 90 mins by HPLC method. Type of assay: cell-based.

Assay [11] deals with Cannabinoid receptor 1 (Rattus norvegicus) (UniProt P20272). The settings on record: Cerebellum, Membrane, 1 uM.
Sequence of Cannabinoid receptor 1 (Rattus norvegicus) (P20272 whole entry): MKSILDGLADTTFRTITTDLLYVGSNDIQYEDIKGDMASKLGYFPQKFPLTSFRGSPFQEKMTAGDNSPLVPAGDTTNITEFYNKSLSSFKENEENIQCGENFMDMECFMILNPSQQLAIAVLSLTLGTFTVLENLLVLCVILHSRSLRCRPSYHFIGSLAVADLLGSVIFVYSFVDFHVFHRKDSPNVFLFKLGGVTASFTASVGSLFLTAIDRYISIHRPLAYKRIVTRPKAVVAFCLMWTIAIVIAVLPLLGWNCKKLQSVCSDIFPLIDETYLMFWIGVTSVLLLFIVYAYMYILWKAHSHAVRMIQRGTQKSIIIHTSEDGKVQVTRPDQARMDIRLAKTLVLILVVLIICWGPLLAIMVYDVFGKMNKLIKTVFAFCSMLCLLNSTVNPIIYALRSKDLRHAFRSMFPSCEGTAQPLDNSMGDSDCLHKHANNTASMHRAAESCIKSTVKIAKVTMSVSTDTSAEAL
In assay [12] the target is T7, Fatty-acid amide hydrolase 1 (Homo sapiens, UniProt O00519).
T7 sequence (O00519 whole entry): T2 sequence (whole entry)
Put plainly: Inhibition of human FAAH expressed in COS7 cell membranes pre-incubated for 10 mins before [3H]-AEA substrate addition by liquid scintillation counting. Also on record: species or system COS-7. The settings on record: cos-7; read-out: IC50.

The target in assay [13] is T6, Monoacylglycerol lipase ABHD6 (Homo sapiens). Put plainly: Inhibition of human ABHD6 expressed in HEK293 cells assessed as remaining enzyme activity by measuring reduction in glycerol production from 1-AG hydrolysis at 1 uM pre-incubated for 30 mins before 1-AG substrate addition and measured 90 mins post substrate addition by fluorescence method; values are per cent of control.

Consider `CN(C(=O)Oc1nsnc1N1CCOCC1)C1CCCCCCC1`, for which, in assay [1] (hek293), the pIC50 worked out at 7.36. For the same compound, the IC50 in assay [2] is 87.1 nM; in assay [3] it was 93.3 nM; in assay [4], 91.2 nM; in [5], 87.1 nM. The compound further came in with an inhibition in assay [6] of 18%. In addition, the inhibition entry in [7] is “inactive”.

Take `O=c1oc(Oc2ccccc2)nn1Cc1cccc([N+](=O)[O-])c1`: the IC50 in assay [8] (read-out: IC50) was 3.31 µM; in [8] (read-out: pIC50 (converted)), 3.24 µM; in assay [1] it was 130 nM. Also, in assay [6], the inhibition came out at 38%. In addition, in assay [9], the inhibition entry was “inactive”.

Regarding `COC(=O)c1cccc(Cn2nc(OC)oc2=O)c1`, the IC50 in [1] was 450 nM. Besides, the inhibition in [6] is 20%; in assay [7], 7%. For the same compound, the inhibition result in assay [9] is “inactive”.

In the case of `CCCCCCCCCCC[C@@H](C[C@@H]1OC(=O)[C@H]1CCCCCC)OC(=O)[C@H](CC(C)C)NC=O`, the inhibition result in assay [10] was “Active”.

In [11], `Cc1c(C(=O)NN2CCCCC2)nn(-c2ccc(Cl)cc2Cl)c1-c1ccc(I)cc1` came in with an inhibition of 38%.

Take `O=C(N1CCC(=C2c3ccc(Cl)cc3CCc3cccnc32)CC1)n1cncn1`: the IC50 in assay [8] (hek293, read-out: IC50) stood at 0.046 µM; in [1] (hek293), 1780 nM; in assay [12], 7.24 µM.

Turning to `CCOc1nn(Cc2cccc([N+](=O)[O-])c2)c(=O)o1`, the residual activity in assay [13] turned out to be 63%. The inhibition result in [6] and in assay [9] was “inactive” throughout. This compound yielded an inhibition in assay [7] of 30%.

By pIC50 is commonly meant −log10 of the IC50, conventionally taken in molar units. What is called inhibition is the share of the control response that was lost under treatment. Broadly, the residual activity is what remains of the control signal, in per cent.
